# Published values gathered from unrelated publications.
# Each line is one published result; the experiments were not run side by side.
Compound,cell line,assay,system,setting,endpoint,result
CC[C@@H](C)[C@H](N)C(=O)N1Cc2ccccc2C1,K562,"cell growth or viability, ATP luminescence",,60 µM,viability,92%
Clc1ccc(COc2cncc(-c3cnn(C4CCNCC4)c3)c2)c(Cl)c1,MDCK,,Caco-2,,Papp,10.9 ×10⁻⁶ cm/s
C#C[C@]1(COP(=O)(O)OP(=O)(O)OP(=O)(O)O)O[C@@H](n2cnc3c(N)nc(F)nc32)C[C@@H]1O,human PBMC,,plasma,"oral, 5 mg, single dose",half-life,126 h
C=C(C)C(O)Cc1c(O)c(CC=C(C)C)c2occ(-c3ccc(O)cc3)c(=O)c2c1O (centres unmarked),K562,"cell growth or viability, MTT",,100 µg/mL,viability,71.7%
Cc1cn([C@H]2C[C@H](N=[N+]=[N-])[C@@H](CO)O2)c(=O)[nH]c1=O,human PBMC,cell growth or viability,,,CC50,> 100 µM
Cc1ccc2cccc(C(=O)O)c2c1,K562,cell growth or viability,,,IC50,> 688 µM
COc1ccccc1CN[C@H]1C2CCN(CC2)[C@H]1C(c1ccccc1)c1ccccc1,human PBMC,"cell growth or viability, MTS",,,CC50,> 25 µM
CC(C)/N=C(\N)c1ccc(NC(=O)c2ccc(C(=O)Nc3ccc(/C(N)=N/C(C)C)cc3)cc2)cc1,K562,cell growth or viability,,,IC50,38.8 µM
N[C@@H](CC(=O)N1CCN(C(c2ccc(F)cc2)c2ccc(F)cc2)CC1)C(=O)N1Cc2ccccc2C1,K562,"cell growth or viability, ATP luminescence",,60 µM,viability,7%
O=C(O)c1cccc2ccccc12,K562,cell growth or viability,,,IC50,> 744 µM
CC(C)=CCc1c(O)c(CC=C(C)C)c2occ(-c3ccc(O)cc3)c(=O)c2c1O,K562,"cell growth or viability, MTT",,100 µg/mL,viability,94%
